Consider 36 sequences from the array DNA melting data of Ke et al. (doi:10.1101/2024.01.08.574731).

The nature of data set [1]: melting temperature; fluorescence melt of hairpins on a sequencing array, two-state fit, raised by 9.35 °C to match UV melts. Conditions: sodium 0.088 M. In outline: (§1)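 Folding enthalpy and melting temperature come from bootstrapped two-state fits to Cy3 fluorescence of library hairpins carrying annealed Cy3 and quencher oligos on a sequenced MiSeq flow cell. Imaging was done in 50 mM Na-HEPES pH 8.0, 25 mM NaCl, stepping by 2.5 °C up to 60 °C, and signals were normalised to pre-quench Cy3 and to control constructs. Results of four replicates were combined by inverse variance, and fitted temperatures were raised by 9.35 °C to match UV melts.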

The nature of data set [2]: folding enthalpy; higher = less favourable; fluorescence melt of hairpins on a sequencing array, two-state fit. Conditions: sodium 0.088 M. An outline of the steps: as §1

Take GGCAGCCGAAAGGCCGCC (((.(((....))).))): the Tm in data set [1] turned out to be 66.9 °C. The folding enthalpy in data set [2] was -22.3 kcal/mol.

Consider GGCAGCGAAAGCTACGCC ((((((....)))..))), for which, in data set [1], the Tm came to 53.5 °C. Besides, the folding enthalpy in data set [2] was -20.5 kcal/mol.

With GGCAGCGAAAGCTGCGCC ((((((....)))..))), the Tm in data set [1] was 65.7 °C. In addition, the folding enthalpy in data set [2] is -6.68 kcal/mol.

Consider GGCAGCGAAAGCTTGCC ((((((....))).))), for which the Tm in data set [1] is 63.1 °C. Further, the folding enthalpy in data set [2] was -27.1 kcal/mol.

Turning to GGCAGCGAAAGCTTGGCC ((((((....)))..))), the Tm in data set [1] amounted to 52.7 °C. Moreover, in data set [2], the folding enthalpy was -23.7 kcal/mol.

GGCAGCGGAAACGTTGCC ((((.((....)).)))): in data set [1], the Tm was determined as 61.2 °C. Moreover, the folding enthalpy in data set [2] is -40.4 kcal/mol.

For GGCAGGACGAAAGTCGCC (((..(((....)))))), the Tm in data set [1] was 55.4 °C. Further, the folding enthalpy in data set [2] is -38.2 kcal/mol.

With GGCAGGGGAAACCTTGCC ((((.((....)).)))), the Tm in data set [1] turned out to be 55.3 °C. Also, the folding enthalpy in data set [2] is -49.2 kcal/mol.

GGCAGTCGAAAGACAGCC (((.(((....))).))): the Tm in data set [1] was 61.8 °C. For the same sequence, the folding enthalpy in data set [2] was -38.9 kcal/mol.

On to GGCAGTGCGAAAGCAGCC (((..(((....)))))), for which, in data set [1], the Tm was found to be 53 °C. Further, the folding enthalpy in data set [2] is -19.7 kcal/mol.

Consider GGCAGTGGAAACACCACC ((..(((....)))..)), for which the Tm in data set [1] is 29.5 °C. The folding enthalpy in data set [2] is -13.2 kcal/mol.

On to GGCAGTGGAAACACTGTC (.(((((....))))).), for which the Tm in data set [1] was found to be 54.1 °C. Also, the folding enthalpy in data set [2] was -30.2 kcal/mol.

As for GGCAGTGGAAACGCTGCC (((((.(....).))))), the Tm in data set [1] was 62.7 °C. Besides, in data set [2], the folding enthalpy was -42.3 kcal/mol.

For GGCAGTGGAAACGCTGTC (.(((.(....).))).), the Tm in data set [1] turned out to be 44.5 °C. For the same sequence, in data set [2], the folding enthalpy is -23.4 kcal/mol.

In the case of GGCATACGAAAGTAGCC (((.(((....)))))), in data set [1], the Tm stood at 52.7 °C. Further, the folding enthalpy in data set [2] is -24.4 kcal/mol.

Turning to GGCATAGAAATATGCC ((((((....)))))), the Tm in data set [1] worked out at 55.4 °C. In data set [2], the folding enthalpy was -42.2 kcal/mol.

For the sequence GGCATAGGAAACTATACC ((.((((....)))).)), in data set [1], the Tm was 31.2 °C. The folding enthalpy in data set [2] was -18.6 kcal/mol.

As for GGCATCCGAAAGGACGCC (((.(((....))).))), the Tm in data set [1] was 57.2 °C. Also, the folding enthalpy in data set [2] is -48.8 kcal/mol.

Take GGCATCCGAAAGGAGGCC (((.(((....))).))): in data set [1], the Tm was found to be 69.3 °C. The folding enthalpy in data set [2] was -38.2 kcal/mol.

Take GGCATCGAAAGATAGCC ((((((....))).))): the Tm in data set [1] amounted to 51.9 °C. In addition, the folding enthalpy in data set [2] is -25.6 kcal/mol.

On to GGCATCGAAAGATCTGCC ((((((....)))..))), for which the Tm in data set [1] was determined as 39.6 °C. In addition, the folding enthalpy in data set [2] is -24.9 kcal/mol.

GGCATCGAAAGATGGGCC ((((((....)))..))): in data set [1], the Tm was found to be 46.8 °C. Besides, the folding enthalpy in data set [2] is -19.2 kcal/mol.

For GGCATCGAAAGATTGCC ((((((....))).))), the Tm in data set [1] was 52.7 °C. Moreover, the folding enthalpy in data set [2] was -31.1 kcal/mol.

For GGCATCGAAAGATTTGCC ((((((....)))..))), the Tm in data set [1] stood at 40.7 °C. For the same sequence, in data set [2], the folding enthalpy is -29.2 kcal/mol.

For the sequence GGCATGAAAATGCC (((((....))))), the Tm in data set [1] was determined as 62.8 °C. Further, the folding enthalpy in data set [2] is -26 kcal/mol.

Consider GGCATGACGAAAGTCGCC (((..(((....)))))), for which, in data set [1], the Tm is 52.6 °C. Besides, in data set [2], the folding enthalpy was -28.3 kcal/mol.

Turning to GGCATGCGAAAGCAGCC (((.(((....)))))), the Tm in data set [1] came out at 64.3 °C. Further, the folding enthalpy in data set [2] was -21.6 kcal/mol.

On to GGCATGGGAAACCACGCC (((.(((....))).))), for which, in data set [1], the Tm worked out at 49.4 °C. Further, the folding enthalpy in data set [2] is -35.2 kcal/mol.

In the case of GGCCAACCGAAAGGTGCC (((..(((....)))))), the Tm in data set [1] worked out at 50.4 °C. Further, in data set [2], the folding enthalpy was -23.8 kcal/mol.

GGCCAACGAAAGTTCGCC (((.(((....))).))): the Tm in data set [1] was found to be 47 °C. Moreover, the folding enthalpy in data set [2] was -40.2 kcal/mol.

For GGCCAACGAAAGTTTGCC (((.(((....))).))), in data set [1], the Tm came out at 50.7 °C. Besides, the folding enthalpy in data set [2] was -45.6 kcal/mol.

For GGCCAAGGAAACCTAGCC (((.(.(....).).))), the Tm in data set [1] is 31.3 °C. In addition, the folding enthalpy in data set [2] is -27.2 kcal/mol.

As to GGCCAAGGAAACTCAGCC (((..((....))..))), in data set [1], the Tm was 30.2 °C. For the same sequence, the folding enthalpy in data set [2] was -11.7 kcal/mol.

Turning to GGCCAAGGAAACTTAGCC (((.(((....))).))), the Tm in data set [1] was found to be 36.3 °C. For the same sequence, the folding enthalpy in data set [2] is -24.7 kcal/mol.

As to GGCCACGGAAACGTGACC ((.((((....)))).)), in data set [1], the Tm was 54.1 °C. Besides, in data set [2], the folding enthalpy is -37.9 kcal/mol.

Take GGCCAGACGAAAGTCGCC (((..(((....)))))): the Tm in data set [1] is 54.1 °C. Moreover, in data set [2], the folding enthalpy was -13.3 kcal/mol.
